In ChEMBL document CHEMBL3286229 (J Med Chem, 2014) one finds Activity and EC50 data, which are given here for three compounds.

The test system of data set [1] is Mus musculus. Kind of data set: Sedative effect in ip dosed C57BL/6N mouse assessed as reduction in locomotor activity by open field test. It counts as organism-based. Particulars: in vivo. In a few lines: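 Male C57BL/6N mice, 3–6 months old, dosed ip 30 min before testing. Vehicle was 0.9% NaCl with 10% DMSO and 3% Tween 80; doses in mg/kg. Ambulation recorded over 10 min in a 50 × 50 cm box fitted with infrared rearing detection.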

In data set [2] the test system is Mus musculus. The experiment in a line: Anxiolysis activity in ip dosed C57BL/6N mouse assessed as time spent on open arms by elevated plus maze test. The data set is classed as functional, organism-based. An outline of the steps: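 Male C57BL/6N mice, 3–6 months old, given ip injections 30 min before testing. Vehicle was 0.9% NaCl with 10% DMSO and 3% Tween 80; doses in mg/kg, with saline controls. 5 min on an elevated plus maze (arms 50 × 5 cm, 1 m high, 180 Lux), starting in the centre facing an open arm. Time on open arms scored automatically by video.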

The target in data set [3] is Transient receptor potential cation channel subfamily V member 1 (Homo sapiens) (UniProt Q8NER1). The experiment in a line: Activation of TRPV1 (unknown origin) expressed in Xenopus oocytes up to 100 uM. It counts as cell-based.
For data set [4], the target named is T1, GABA-A receptor; alpha-1/beta-2/gamma-2 (Homo sapiens, UniProt P14867+P18507+P47870).
T1 sequence (P14867 whole entry): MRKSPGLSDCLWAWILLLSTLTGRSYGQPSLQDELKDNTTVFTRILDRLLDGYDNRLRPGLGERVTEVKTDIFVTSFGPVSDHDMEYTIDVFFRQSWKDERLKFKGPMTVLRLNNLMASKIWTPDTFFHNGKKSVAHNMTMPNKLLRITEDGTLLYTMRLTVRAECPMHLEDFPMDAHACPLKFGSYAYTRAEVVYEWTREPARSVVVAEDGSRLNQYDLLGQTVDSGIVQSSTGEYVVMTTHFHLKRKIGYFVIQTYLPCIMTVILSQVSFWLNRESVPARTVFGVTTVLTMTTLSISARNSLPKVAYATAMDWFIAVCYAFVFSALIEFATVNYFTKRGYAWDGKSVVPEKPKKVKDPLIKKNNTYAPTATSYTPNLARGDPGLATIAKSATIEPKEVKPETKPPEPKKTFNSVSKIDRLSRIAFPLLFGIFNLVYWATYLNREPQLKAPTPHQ
T1 sequence (P47870 whole entry): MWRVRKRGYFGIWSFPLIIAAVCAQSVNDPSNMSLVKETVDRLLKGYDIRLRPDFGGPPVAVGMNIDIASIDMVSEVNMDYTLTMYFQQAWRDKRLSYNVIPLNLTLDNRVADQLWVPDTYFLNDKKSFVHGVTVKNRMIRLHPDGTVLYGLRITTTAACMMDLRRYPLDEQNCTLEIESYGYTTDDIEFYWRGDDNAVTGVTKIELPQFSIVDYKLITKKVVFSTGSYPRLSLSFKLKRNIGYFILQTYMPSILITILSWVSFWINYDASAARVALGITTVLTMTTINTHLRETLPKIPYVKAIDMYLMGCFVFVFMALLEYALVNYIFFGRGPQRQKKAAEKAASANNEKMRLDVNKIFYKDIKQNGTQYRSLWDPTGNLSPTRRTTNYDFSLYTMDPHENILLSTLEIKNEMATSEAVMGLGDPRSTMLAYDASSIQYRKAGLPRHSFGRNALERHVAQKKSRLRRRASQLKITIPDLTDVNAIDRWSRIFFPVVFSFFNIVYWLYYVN
T1 sequence (P18507 whole entry): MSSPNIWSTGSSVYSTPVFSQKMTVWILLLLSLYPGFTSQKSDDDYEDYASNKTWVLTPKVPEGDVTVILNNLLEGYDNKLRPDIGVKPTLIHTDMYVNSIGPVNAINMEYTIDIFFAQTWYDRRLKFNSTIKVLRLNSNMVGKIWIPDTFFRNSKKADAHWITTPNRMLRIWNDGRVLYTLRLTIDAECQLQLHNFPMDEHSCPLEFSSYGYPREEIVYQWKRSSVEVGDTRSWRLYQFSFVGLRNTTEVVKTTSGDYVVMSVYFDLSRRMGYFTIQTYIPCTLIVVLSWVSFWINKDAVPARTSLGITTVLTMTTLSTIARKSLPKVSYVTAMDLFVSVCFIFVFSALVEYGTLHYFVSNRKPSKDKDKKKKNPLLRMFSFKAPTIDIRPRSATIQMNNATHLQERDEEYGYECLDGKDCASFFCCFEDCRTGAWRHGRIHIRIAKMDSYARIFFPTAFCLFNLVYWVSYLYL
The experiment in a line: Modulation of GABAA alpha1beta2gamma2S receptor (unknown origin) expressed in Xenopus laevis oocytes assessed as potentiation of GABA-induced chloride ion current at holding potential -70 mV by two-microelectrode voltage clamp assay. The data set is classed as cell-based. An outline of the steps: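 Stage V–VI oocytes injected with α1, β2 and γ2S cRNAs mixed 1:1:10 and kept at 18 °C in modified ND96 (pH 7.4). Two-microelectrode voltage clamp at room temperature, holding potential −70 mV, electrodes with 2 M KCl. Compounds co-applied by fast perfusion with GABA at EC3–7. Washout lasted 1.5 min below 10 μM and 30 min at ≥10 μM. Oocytes with currents >3 μA discarded.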

Structures are written as SMILES. Active and inactive are the calls of the source. The rule behind the calls is not given here.

Chain of Transient receptor potential cation channel subfamily V member 1 (Homo sapiens) (Q8NER1 whole entry): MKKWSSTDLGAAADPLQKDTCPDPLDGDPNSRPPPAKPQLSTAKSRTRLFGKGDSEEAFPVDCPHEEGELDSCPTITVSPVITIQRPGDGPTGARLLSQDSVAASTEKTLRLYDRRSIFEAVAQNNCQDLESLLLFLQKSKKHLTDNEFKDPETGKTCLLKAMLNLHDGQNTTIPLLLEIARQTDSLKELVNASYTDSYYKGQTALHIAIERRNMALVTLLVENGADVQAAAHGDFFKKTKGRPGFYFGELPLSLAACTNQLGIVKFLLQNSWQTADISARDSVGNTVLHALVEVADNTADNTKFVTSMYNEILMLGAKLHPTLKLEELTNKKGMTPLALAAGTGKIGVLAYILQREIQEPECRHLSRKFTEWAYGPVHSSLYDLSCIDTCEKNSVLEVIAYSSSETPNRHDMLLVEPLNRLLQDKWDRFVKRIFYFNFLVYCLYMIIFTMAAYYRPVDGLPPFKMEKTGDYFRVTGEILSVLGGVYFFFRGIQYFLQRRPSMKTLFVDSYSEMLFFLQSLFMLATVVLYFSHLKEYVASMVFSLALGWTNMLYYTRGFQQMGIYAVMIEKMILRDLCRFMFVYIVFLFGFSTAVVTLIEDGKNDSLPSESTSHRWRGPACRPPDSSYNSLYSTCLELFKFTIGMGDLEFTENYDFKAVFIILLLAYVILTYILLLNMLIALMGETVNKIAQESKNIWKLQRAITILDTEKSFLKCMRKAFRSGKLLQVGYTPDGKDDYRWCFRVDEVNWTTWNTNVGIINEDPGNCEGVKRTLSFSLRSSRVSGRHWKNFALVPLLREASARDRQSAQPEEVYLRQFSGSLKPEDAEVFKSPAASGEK

As for `CCCN(CCC)C(=O)/C=C/C=C/c1ccc2c(c1)OCO2`, the Activity result was “Toxic” with Mus musculus [1] and “Dose-dependent effect” with Mus musculus [2]. In addition, in data set [3], the result was inactive.

The EC50 is the concentration that produces a half-maximal response. Regarding `O=C(/C=C/C=C/c1ccc2c(c1)OCO2)N1CCCCC1` [PIPERINE], the EC50 in data set [4] turned out to be 52.4 µM.

Take `CCCCN(CCCC)C(=O)/C=C/C=C/c1ccc2c(c1)OCO2`: the Activity result in the data set with Mus musculus [1] is reported as “Toxic”. Also, the result in data set [3] was inactive.
